Laboratory results: ChEMBL document CHEMBL3351639, “Fluorinated analogues of marsanidine, a highly α2-AR/imidazoline I1 binding site-selective hypotensive agent. Synthesis and biological activities” (Eur J Med Chem, 2014)

What was measured:
[1] = biological target: T1, Adrenergic receptor alpha-1 (Rattus norvegicus, UniProt P15823+P23944+P43140); assay: Displacement of [3H]prazosin from alpha1-adrenoceptor in Sprague-Dawley rat brain membranes after 45 mins by liquid scintillation counting; assay type: cell membranes, Membrane
T1 sequence (P15823 whole entry): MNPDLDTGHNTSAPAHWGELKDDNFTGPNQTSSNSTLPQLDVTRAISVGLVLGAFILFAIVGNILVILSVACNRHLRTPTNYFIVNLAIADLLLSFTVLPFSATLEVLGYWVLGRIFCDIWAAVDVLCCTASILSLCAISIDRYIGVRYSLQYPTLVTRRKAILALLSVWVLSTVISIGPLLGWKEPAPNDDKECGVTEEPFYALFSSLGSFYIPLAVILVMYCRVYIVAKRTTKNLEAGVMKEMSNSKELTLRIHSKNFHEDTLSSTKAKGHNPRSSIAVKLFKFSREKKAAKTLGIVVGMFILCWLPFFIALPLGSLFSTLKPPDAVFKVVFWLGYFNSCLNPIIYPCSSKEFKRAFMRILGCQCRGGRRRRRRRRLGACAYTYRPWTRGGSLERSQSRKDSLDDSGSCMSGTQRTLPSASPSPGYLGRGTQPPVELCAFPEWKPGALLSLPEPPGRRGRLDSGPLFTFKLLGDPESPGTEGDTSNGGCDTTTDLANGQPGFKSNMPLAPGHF
T1 sequence (P23944 whole entry): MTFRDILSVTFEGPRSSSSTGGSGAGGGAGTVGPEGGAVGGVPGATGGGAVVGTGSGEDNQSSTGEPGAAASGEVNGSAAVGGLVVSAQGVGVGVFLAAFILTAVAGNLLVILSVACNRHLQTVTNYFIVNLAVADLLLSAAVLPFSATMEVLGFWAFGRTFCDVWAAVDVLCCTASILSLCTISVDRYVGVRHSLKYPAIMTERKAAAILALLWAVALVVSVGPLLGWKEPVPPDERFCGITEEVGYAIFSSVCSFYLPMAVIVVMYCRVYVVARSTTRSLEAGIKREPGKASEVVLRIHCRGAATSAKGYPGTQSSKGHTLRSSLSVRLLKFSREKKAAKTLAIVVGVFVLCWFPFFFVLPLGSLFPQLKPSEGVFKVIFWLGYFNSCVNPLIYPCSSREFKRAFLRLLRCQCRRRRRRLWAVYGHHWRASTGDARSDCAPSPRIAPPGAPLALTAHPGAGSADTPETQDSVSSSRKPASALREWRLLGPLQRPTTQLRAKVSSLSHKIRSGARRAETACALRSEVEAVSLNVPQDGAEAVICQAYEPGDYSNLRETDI
T1 sequence (P43140 whole entry): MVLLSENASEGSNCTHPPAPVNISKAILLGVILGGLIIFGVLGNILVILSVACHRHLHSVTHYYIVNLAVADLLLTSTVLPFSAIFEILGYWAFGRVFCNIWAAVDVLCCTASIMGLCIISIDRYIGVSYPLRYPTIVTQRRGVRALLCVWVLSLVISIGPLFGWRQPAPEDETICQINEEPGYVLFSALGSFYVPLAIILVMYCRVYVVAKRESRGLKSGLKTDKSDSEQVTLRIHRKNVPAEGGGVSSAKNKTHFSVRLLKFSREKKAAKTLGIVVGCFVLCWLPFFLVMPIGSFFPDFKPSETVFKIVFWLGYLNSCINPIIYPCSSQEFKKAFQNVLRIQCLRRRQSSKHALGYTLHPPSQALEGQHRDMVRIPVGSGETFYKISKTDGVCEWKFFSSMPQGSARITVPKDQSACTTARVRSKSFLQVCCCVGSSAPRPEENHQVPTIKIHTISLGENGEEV
Summary of the method: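 Crude P2 membranes from brains of male Sprague-Dawley rats (250–280 g), 0.2–0.3 mg protein. Radioligand 1 nM [3H]RX821002 (α2) or [3H]prazosin (α1); 11 concentrations of compound, 0.1 nM–100 µM. Non-specific binding: 10 µM rauwolscine (α2) or 10 µM phenylephrine (α1). Triplicate incubation, RT, 45 min. PEI-soaked glass-fibre filtration, then scintillation counting. Ki by Cheng-Prusoff; 3–4 experiments, or one for low-affinity compounds.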

[2] = Displacement of […] from imidazoline I2 receptor in Sprague-Dawley rat kidney membranes after 45 mins by liquid scintillation counting; assay type: cell membranes, Membrane
Rattus norvegicus [3] = assay: Hypotensive activity in anesthetized Wistar rat assessed as maximal reduction in mean arterial blood pressure at 0.1 mg/kg, iv measured during 60 mins post dose; assay type: functional
Summary of the method: (§1)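 Male Wistar rats (200–290 g) anaesthetized with thiopental 70 mg/kg i.p., maintained at 30 µg/kg/min; body temperature 36–37 °C. Carotid catheter recorded MAP and HR; jugular catheter for infusion. After 40 min of saline/thiopental infusion (1.2 ml/h), 0.1 mg/kg given as i.v. bolus (time 0). Signals sampled at 100 Hz. Maximal change from time 0 over 60 min, and its time, recorded. Saline vehicle control; n = 4–5.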

Rattus norvegicus [4] = assay: Cardiovascular activity in anesthetized Wistar rat assessed as maximal reduction in heart rate at 0.1 mg/kg, iv measured during 60 mins post dose; assay type: functional; summary of the method: as §1
Rattus norvegicus [5] = assay: Hypertensive activity in anesthetized Wistar rat assessed as maximal increase in mean arterial blood pressure at 0.1 mg/kg, iv measured during 60 mins post dose; assay type: organism-based; set-up: dose 0.1 mg/kg, route intravenous; conditions: in vivo, 1 h; summary of the method: as §1
Rattus norvegicus [6] = assay: Hypotensive activity in anesthetized Wistar rat assessed as time required for maximal reduction in mean arterial blood pressure at 0.1 mg/kg, iv; assay type: functional; summary of the method: as §1
Rattus norvegicus [7] = assay: Cardiovascular activity in anesthetized Wistar rat assessed as time required for maximal reduction in heart rate at 0.1 mg/kg, iv measured during 60 mins post dose; assay type: functional; summary of the method: as §1

Structure (SMILES)	Ki [1]	Ki [2]	Activity (Rattus norvegicus [3])	Activity (Rattus norvegicus [4])	Activity (Rattus norvegicus [5])	Time (Rattus norvegicus [6])	Time (Rattus norvegicus [7])
Fc1ccc2cnn(CC3=NCCN3)c2c1	518.3 nM	0.00819 µM	12.7 mmHg	52 bpm	23.6 mmHg	36 min	5 min
Fc1ccc2c(cnn2CC2=NCCN2)c1	476.3 nM	0.0104 µM	7.2 mmHg	12 bpm	0.8 mmHg	40 min	38 min
Fc1ccc2c(cnn2N=C2NCCN2)c1	2320 nM	5.7 µM	8.6 mmHg	61 bpm	14.6 mmHg	11 min	5 min
Fc1cccc2cnn(N=C3NCCN3)c12	1625 nM	349 µM	59.4 mmHg	128 bpm	21.1 mmHg	33 min	10 min
Fc1ccc2cnn(N=C3NCCN3)c2c1	918.3 nM	22 µM	36 mmHg	118 bpm	24.8 mmHg	35 min	2 min
